Columns and labels:
COLO 320DM [1] = assay: COLO 320DM colon tumor cell proliferation inhibition by the compound in vitro at a concentration of 6.0 uM.; assay type: functional, Homo sapiens
Method in brief: (§1)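 Tumor cells grown in RPMI-1640 in 1% agar with 5% fetal bovine serum, exposed to the specified concentrations for 1 week. Viability was assessed against a control given distilled water in place of drug. 5-Fluorouracil served as the positive cytotoxic standard. Results are reported as concentration-dependent cell survival.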

[2] = tested on: Human immunodeficiency virus 1; assay: Percent inhibition of HIV-1 binding to H-9 cells at a concentration of 100(ug/mL).; assay type: functional
Method in brief: (§2)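 HIV-1 Molt IIIB (50 μL) incubated overnight with compound at 100 μg/mL, then with uninfected H-9 cells 2 h at 37 °C. Washed; stained with HIV-positive human serum (1:100) then FITC anti-human IgG (1:10), 30 min at 4 °C each. Formaldehyde-fixed (0.5%) and analysed by flow cytometry for % virus bound and % binding inhibition.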

MT4 [3] = assay: Cytotoxic effect in cultured MT-4 lymphocytes at a concentration of 2 ug/mL (0.0070 uM/mL).; assay type: functional, Homo sapiens
Method in brief: (§3)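 MT-4 cells at 5 × 10^4 cells/well, 1 mL total, cultured with compound diluted in RPMI 1640 with 10% FBS, 10 mM HEPES, penicillin/streptomycin and 2 mM glutamine, at 37 °C under 5% CO2. Viability was scored by trypan blue exclusion on days 4 and 7, in triplicate, as % viable cells.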

MCF7 [4] = assay: […] breast tumor cell proliferation inhibition by the compound in vitro at a concentration of 0.6 uM.; assay type: functional, Homo sapiens
Method in brief: (§4)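 Breast tumor cells treated with specified compound concentrations in RPMI-1640 in 1% agar with 5% FBS for 1 week. Viability compared with a control given distilled water in place of drug; 5-fluorouracil as standard cytotoxic drug. Reported as concentration-dependent cell survival.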

COLO 320DM [5] = assay: COLO 320DM colon tumor cell proliferation inhibition by the compound in vitro at a concentration of 0.6 uM.; assay type: functional, Homo sapiens; method in brief: as §1
[6] = tested on: Human immunodeficiency virus 1; assay: Inactivation of HIV-MN strain in MT-4 lymphocytes in vitro at a concentration of 200 ug/mL (0.70 uM/mL).; assay type: functional
Method in brief: (§5)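 Compound (50 μL) was mixed with 50 μL of HIV-1 Molt IIIB or HIV-MN inoculum in RPMI 1640 for 1 h at room temperature. The mixture was added to 5 × 10^4 MT-4 cells and kept 7 days at 37 °C, 5% CO2. MTT (5.0 mg/mL) was added for 4 h, the reaction was stopped with 0.04 N HCl/2-propanol, and OD was read at 570 nm. % inactivation was calculated from OD relative to uninfected cells and untreated virus, mean of three.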

[7] = tested on: Human immunodeficiency virus 1; assay: Inactivation of HIV-MoltIIIB strain in MT-4 lymphocytes in vitro at a concentration of 200 ug/mL (0.70 uM/mL).; assay type: functional; method in brief: as §5
[8] = tested on: Human immunodeficiency virus 1; assay: Protection of MT-4 lymphocytes by the compound against HIV-1 infectivity in vitro at a concentration of 400 ug/mL (1.4 uM/mL); assay type: functional
Method in brief: (§6)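 Virus (HIV-1 Molt IIIB, ~2 × 10^4 TCID50) preincubated with compound 1 h at 37 °C, 5% CO2. Then added to MT-4 cells (5 × 10^5 cells/well) and cultured at 37 °C. Trypan blue viability counts taken on days 4 and 7, triplicate at each concentration. Controls were infected and uninfected cells. Reported as % viable (surviving) MT-4 cells.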

[9] = tested on: Human immunodeficiency virus 1; assay: Inhibitory effect against HIV-1 induced cytopathic effects(HIV-1 neutralization) in MT-4 lymphocytes at a concentration of 100 ug/mL (0.3500 uM/mL).; assay type: functional
Method in brief: (§7)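 HIV-1 Molt IIIB (~2 × 10^4 TCID50 in 100 μL) preincubated 1 h at 37 °C with a single compound dose, then added to MT-4 cells (5 × 10^5 cells/well, 1 mL). Cultured at 37 °C, 5% CO2. Viable cells counted by trypan blue exclusion on days 4 and 7. Triplicates; % viable cells. Controls: infected cells (positive), uninfected cells (negative).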

MCF7 [10] = assay: […] breast tumor cell proliferation inhibition by the compound in vitro at a concentration of 6.0 uM.; assay type: functional, Homo sapiens; method in brief: as §4
[11] = tested on: Human immunodeficiency virus 1; assay: Protection of MT-4 lymphocytes by the compound against HIV-1 infectivity in vitro at a concentration of 100 ug/mL (0.35 uM/mL); assay type: functional; method in brief: as §6
[12] = tested on: Human immunodeficiency virus 1; assay: Inhibitory effect (100 uM) against HIV-1 in human peripheral blood monocyte cells(PBMC) (EC50 ->28.6 ug/mL); assay type: functional
[13] = Calu3 lung tumor cell proliferation inhibition by the compound in vitro at a concentration of 0.6 uM.; assay type: functional, Homo sapiens; method in brief: as §1
[14] = tested on: Human immunodeficiency virus 1; assay: Percent HIV-1 bound to H-9 cells at a concentration of 100(ug/mL).; assay type: functional; method in brief: as §2
MCF7 [15] = assay: […] breast tumor cell proliferation inhibition by the compound in vitro at a concentration of 60 uM.; assay type: functional, Homo sapiens; method in brief: as §4
[16] = tested on: Human immunodeficiency virus 1; assay: Protection of MT-4 lymphocytes by the compound against HIV-1 infectivity in vitro at a concentration of 200 ug/mL (0.70 uM/mL); assay type: functional; method in brief: as §6
[17] = Calu3 lung tumor cell proliferation inhibition by the compound in vitro at a concentration of 6.0 uM.; assay type: functional, Homo sapiens; method in brief: as §1
[18] = Calu3 lung tumor cell proliferation inhibition by the compound in vitro at a concentration of 60 uM.; assay type: functional, Homo sapiens; method in brief: as §1
MT4 [19] = assay: Cytotoxic effect in cultured MT-4 lymphocytes at a concentration of 10 ug/mL (0.0350 uM/mL).; assay type: functional, Homo sapiens; method in brief: as §3
COLO 320DM [20] = assay: COLO 320DM colon tumor cell proliferation inhibition by the compound in vitro at a concentration of 60 uM.; assay type: functional, Homo sapiens; method in brief: as §1
[21] = tested on: Human immunodeficiency virus 1; assay: Inactivation of HIV-MN strain in MT-4 lymphocytes in vitro at a concentration of 400 ug/mL (1.40 uM/mL).; assay type: functional; method in brief: as §5
[22] = tested on: Human immunodeficiency virus 1; assay: Inactivation of HIV-MoltIIIB strain in MT-4 lymphocytes in vitro at a concentration of 100 ug/mL (0.35 uM/mL).; assay type: functional; method in brief: as §5
[23] = tested on: Human immunodeficiency virus 1; assay: Inactivation of HIV-MoltIIIB strain in MT-4 lymphocytes in vitro at a concentration of 400 ug/mL (1.4 uM/mL).; assay type: functional; method in brief: as §5
MT4 [24] = assay: Cytotoxic effect in cultured MT-4 lymphocytes at a concentration of 100 ug/mL (0.3500 uM/mL).; assay type: functional, Homo sapiens; method in brief: as §3
[25] = tested on: Human immunodeficiency virus 1; assay: Inactivation of HIV-MN strain in MT-4 lymphocytes in vitro at a concentration of 100 ug/mL (0.35 uM/mL).; assay type: functional; method in brief: as §5
MT4 [26] = assay: Cytotoxic effect in cultured MT-4 lymphocytes at a concentration of 2 ug/mL (0.0080 uM/mL).; assay type: functional, Homo sapiens; method in brief: as §3
[27] = tested on: Human immunodeficiency virus 1; assay: Inhibitory effect against HIV-1 induced cytopathic effects(HIV-1 neutralization) in MT-4 lymphocytes at a concentration of 100 ug/mL (0.3000 uM/mL).; assay type: functional; method in brief: as §7
MT4 [28] = assay: Protection of MT-4 lymphocytes by the compound against HIV-1 infectivity in vitro at a concentration of 12.5 ug/mL (0.038 uM/mL); assay type: functional, Homo sapiens; method in brief: as §6
[29] = tested on: Human immunodeficiency virus 1; assay: Protection of MT-4 lymphocytes by the compound against HIV-1 infectivity in vitro at a concentration of 200 ug/mL (0.60 uM/mL); assay type: functional; method in brief: as §6
[30] = tested on: Human immunodeficiency virus 1; assay: Inactivation of HIV-MN strain in MT-4 lymphocytes in vitro at a concentration of 100 ug/mL (0.30 uM/mL).; assay type: functional; method in brief: as §5
[31] = tested on: Human immunodeficiency virus 1; assay: Inactivation of HIV-MoltIIIB strain in MT-4 lymphocytes in vitro at a concentration of 400 ug/mL (1.2u M/mL).; assay type: functional; method in brief: as §5
MT4 [32] = assay: Cytotoxic effect in cultured MT-4 lymphocytes at a concentration of 10 ug/mL (0.0300 uM/mL).; assay type: functional, Homo sapiens; method in brief: as §3
MT4 [33] = assay: Protection of MT-4 lymphocytes by the compound against HIV-1 infectivity in vitro at a concentration of 25 ug/mL (0.075 uM/mL); assay type: functional, Homo sapiens; method in brief: as §6
[34] = tested on: Human immunodeficiency virus 1; assay: Inhibitory effect (100 uM) against HIV-1 in human peripheral blood monocyte cells(PBMC) (EC50 ->32.5 ug/mL); assay type: functional
[35] = tested on: Human immunodeficiency virus 1; assay: Inactivation of HIV-MoltIIIB strain in MT-4 lymphocytes in vitro at a concentration of 100 ug/mL (0.30 uM/mL).; assay type: functional; method in brief: as §5
[36] = tested on: Human immunodeficiency virus 1; assay: Protection of MT-4 lymphocytes by the compound against HIV-1 infectivity in vitro at a concentration of 100 ug/mL (0.30 uM/mL); assay type: functional; method in brief: as §6
[37] = tested on: Human immunodeficiency virus 1; assay: Inactivation of HIV-MN strain in MT-4 lymphocytes in vitro at a concentration of 200 ug/mL (0.60 uM/mL).; assay type: functional; method in brief: as §5
MT4 [38] = assay: Cytotoxic effect in cultured MT-4 lymphocytes at a concentration of 2 ug/mL (0.0060 uM/mL).; assay type: functional, Homo sapiens; method in brief: as §3
[39] = tested on: Human immunodeficiency virus 1; assay: Protection of MT-4 lymphocytes by the compound against HIV-1 infectivity in vitro at a concentration of 400 ug/mL (1.20 uM/mL); assay type: functional; method in brief: as §6
MT4 [40] = assay: Protection of MT-4 lymphocytes by the compound against HIV-1 infectivity in vitro at a concentration of 50 ug/mL (0.150 uM/mL); assay type: functional, Homo sapiens; method in brief: as §6
[41] = tested on: Human immunodeficiency virus 1; assay: Inactivation of HIV-MoltIIIB strain in MT-4 lymphocytes in vitro at a concentration of 200 ug/mL (0.60 uM/mL).; assay type: functional; method in brief: as §5
[42] = tested on: Human immunodeficiency virus 1; assay: Inactivation of HIV-MN strain in MT-4 lymphocytes in vitro at a concentration of 400 ug/mL (1.20 uM/mL).; assay type: functional; method in brief: as §5
MT4 [43] = assay: Cytotoxic effect in cultured MT-4 lymphocytes at a concentration of 100 ug/mL (0.3000 uM/mL).; assay type: functional, Homo sapiens; method in brief: as §3

O=C([O-])CSc1ccc2nc3ccccc3c(O)c2c1.[Na+]
Viability (COLO 320DM [1]): 41% | Inhibition [2]: 32.7% | Viability (MT4 [3]): 96.7% | Viability (MCF7 [4]): 85% | Viability (COLO 320DM [5]): 110% | Inactivation [6]: 40.5% | Inactivation [7]: 100% | Survival [8]: 84.2% | Viability [9]: 70.9% | Viability (MCF7 [10]): 19% | Survival [11]: 72.7% | Inhibition [12]: 31% | Viability [13]: 113% | Bound [14]: 22.4% | Viability (MCF7 [15]): 0% | Survival [16]: 81.4% | Viability [17]: 48% | Viability [18]: 0% | Viability (MT4 [19]): 93.3% | Viability (COLO 320DM [20]): 0% | Inactivation [21]: 25% | Inactivation [22]: 21% | Inactivation [23]: 74.3% | Viability (MT4 [24]): 92.6% | Inactivation [25]: 13.1%

Cc1nc2cc3nc4ccccc4cc3cc2s1.Cl
Viability (MT4 [26]): 85%

O=C([O-])CSc1ccc2c(c1)c(=O)c1ccccc1n2C1CC1.[Na+]
Viability [27]: 83.7% | Survival (MT4 [28]): 77.3% | Viability (COLO 320DM [1]): 108% | Inhibition [2]: 13.8% | Survival [29]: 81.3% | Viability (MCF7 [4]): 91% | Viability (COLO 320DM [5]): 107% | Inactivation [30]: 11.3% | Viability (MCF7 [10]): 86% | Viability [13]: 104% | Bound [14]: 28.7% | Inactivation [31]: 23.3% | Viability (MT4 [32]): 96% | Viability (MCF7 [15]): 44% | Survival (MT4 [33]): 85.5% | Inhibition [34]: 29% | Inactivation [35]: 3.9% | Viability [17]: 73% | Survival [36]: 83.7% | Inactivation [37]: 10% | Viability [18]: 44% | Viability (COLO 320DM [20]): 87% | Viability (MT4 [38]): 96.6% | Survival [39]: 86% | Survival (MT4 [40]): 89.2% | Inactivation [41]: 23.5% | Inactivation [42]: 11.6% | Viability (MT4 [43]): 100%

From ChEMBL document CHEMBL1125493, “HIV-1 neutralization and tumor cell proliferation inhibition in vitro by simplified analogues of pyrido[4,3,2-mn]thiazolo[5,4-b]acridine marine alkaloids” (J Med Chem, 1992)
